Assay results taken from ChEMBL document CHEMBL1121639, “Analgesic narcotic antagonists. 5. 7,7-Dimethyldihydrocodeinones and 7,7-dimethyldihydromorphinones” (1981).
The source made the active and inactive calls. The rule behind the calls is not given here.

Legend:
[1] = system: Rattus norvegicus; assay: Analgesic agonist activity in heat stimulus rat tail-flick assay on subcutaneous administration; assay type: functional; conditions: sc
Method in brief: (§1)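 Test agents given as solutions: salts in distilled water; free bases dissolved by adding 1 N HCl, then further diluted.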

[2] = system: Mus musculus; assay: Analgesic agonist activity in acetic acid induced mouse writhing assay, subcutaneous administration; assay type: functional; conditions: sc; method in brief: as §1
[3] = species: Rattus norvegicus; assay: Narcotic antagonist activity against an ED80 of morphine in the modified rat tail-flick assay; assay type: functional
[4] = system: Rattus norvegicus; assay: Compound was tested for analgesic agonist activity in heat stimulus rat tail-flick assay on subcutaneous administration; Inactive at 25 mg/kg; assay type: functional, organism-based; design: dose 25 mg/kg; method in brief: as §1
[5] = system: Mus musculus; assay: Compound was tested for the analgesic agonist activity in acetic acid induced mouse writhing assay on subcutaneous administration; Inactive at 25 umol/kg.; assay type: functional, organism-based; method in brief: as §1
[6] = system: Rattus norvegicus; assay: Compound was tested for analgesic agonist activity in heat stimulus rat tail-flick assay on subcutaneous administration; Inactive at 25 umol/kg; assay type: functional, organism-based; method in brief: as §1
[7] = system: Mus musculus; assay: Compound was tested for the analgesic agonist activity in acetic acid induced mouse writhing assay on subcutaneous administration; Inactive at 25 umol/kg; assay type: functional, organism-based; method in brief: as §1
[8] = system: Mus musculus; assay: Compound was tested for the analgesic agonist activity in acetic acid induced mouse writhing assay on subcutaneous administration; Inactive at 20 umol/kg.; assay type: functional, organism-based; method in brief: as §1
[9] = system: Mus musculus; assay: Compound was tested for the analgesic agonist activity in acetic acid induced mouse writhing assay on subcutaneous administration; Inactive at 28 umol/kg.; assay type: functional, organism-based; method in brief: as §1
[10] = system: Rattus norvegicus; assay: Compound was tested for the analgesic agonist activity in heat stimulus rat tail-flick assay; Inactive at 26 umol/kg; assay type: functional, organism-based; method in brief: as §1
[11] = system: Mus musculus; assay: Compound was tested for the analgesic agonist activity in acetic acid induced mouse writhing assay on subcutaneous administration; Inactive at 23 umol/kg.; assay type: functional, organism-based; method in brief: as §1
[12] = system: Mus musculus; assay: Compound was tested for the analgesic agonist activity in acetic acid induced mouse writhing assay on subcutaneous administration; Inactive at 16 umol/kg.; assay type: functional, organism-based; method in brief: as §1
[13] = system: Mus musculus; assay: Compound was tested for the analgesic agonist activity in acetic acid induced mouse writhing assay on subcutaneous administration; Inactive at 26 umol/kg.; assay type: functional, organism-based; method in brief: as §1

`COc1ccc2c3c1O[C@H]1[C@@H]4OC[C@]4(C)CC4[C@@H](C2)N(C)CC[C@@]341` (some centres undefined) was tested, and the ED50 [1] was over 30 µmol/kg and the ED50 [2] was 1.9 µmol/kg.

`CC[C@@H]1C2[C@H]3Cc4ccc(OC)c5c4[C@@]2(CCN3CC2CCC2)[C@@H](O5)C(=O)C1(C)C` (some centres undefined) gave an ED50 [3] of over 23 µmol/kg and an ED50 [2] of over 23 µmol/kg.

For `C[C@@H]1C2[C@H]3Cc4ccc(O)c5c4[C@@]2(CCN3CC2CCC2)[C@@H](O5)C(=O)C1(C)C` (some centres undefined), the ED50 [3] was over 25 µmol/kg and the ED50 [2] was over 25 µmol/kg.

In the case of `COc1ccc2c3c1O[C@H]1[C@@H]4OC[C@]4(C)[C@H](C)C4[C@@H](C2)N(C)CC[C@@]341` (some centres undefined), the ED50 [1] is reported as over 23 µmol/kg and the ED50 [2] is reported as 1.8 µmol/kg.

In the case of `CC[C@@H]1C2[C@H]3Cc4ccc(OC)c5c4[C@@]2(CCN3C)[C@@H](O5)[C@H](O)C1(C)C` (some centres undefined), the ED50 [1] is reported as over 22 µmol/kg and the ED50 [2] is reported as 21.5 µmol/kg.

With `CC[C@@H]1C2[C@H]3Cc4ccc(O)c5c4[C@@]2(CCN3C)[C@@H](O5)C(=O)C1(C)C` (some centres undefined) the ED50 [1] was 0.62 µmol/kg and the ED50 [2] was 0.6 µmol/kg.

In the case of `COc1ccc2c3c1O[C@H]1C(=O)C(C)(C)[C@H](C)C4[C@@H](C2)N(CC2CC2)CC[C@@]341` (some centres undefined), the ED50 [3] is reported as 7.3 µmol/kg and the ED50 [2] is reported as over 26 µmol/kg.

For `COc1ccc2c3c1O[C@H]1[C@H](O)C(CO)(CO)CC4[C@@H](C2)N(C)CC[C@@]341` (some centres undefined), the ED50 [4] was “inactive” and the ED50 [5] was “inactive”.

`COc1ccc2c3c1O[C@H]1[C@H](O)C(C)(C)[C@H](C)C4[C@@H](C2)N(C)CC[C@@]341` (some centres undefined) gave an ED50 [1] of 15.6 µmol/kg and an ED50 [2] of 3.8 µmol/kg.

`CC[C@@H]1C2[C@H]3Cc4ccc(OC)c5c4[C@@]2(CCN3C)[C@@H](O5)C(=O)C1(C)C` (some centres undefined) gave an ED50 [1] of 13.9 µmol/kg and an ED50 [2] of 4.4 µmol/kg.

With `CC[C@@H]1C2[C@H]3Cc4ccc(OC)c5c4[C@@]2(CCN3C)[C@@H](O5)[C@H](O)C1(CO)CO` (some centres undefined) the ED50 [6] was “inactive” and the ED50 [7] was “inactive”.

For `CN1CC[C@]23c4c5ccc(O)c4O[C@H]2C(=O)CC[C@H]3[C@H]1C5` [HYDROMORPHONE], the ED50 [1] was 1.3 µmol/kg.

In the case of `CC[C@@H]1C2[C@H]3Cc4ccc(OC)c5c4[C@@]2(CCN3CC2CC2)[C@@H](O5)C(=O)C1(C)C` (some centres undefined), the ED50 [8] is reported as “inactive” and the ED50 [3] is reported as over 20 µmol/kg.

`COc1ccc2c3c1O[C@H]1C(=O)C(C)(C)CC4[C@@H](C2)N(CC2CC2)CC[C@@]341` (some centres undefined) gave an ED50 [3] of 6.7 µmol/kg and an ED50 [2] of 5.3 µmol/kg.

Work on `COc1ccc2c3c1O[C@H]1C(=O)C(C)(C)[C@H](C)C4[C@@H](C2)N(CC2CCC2)CC[C@@]341` (some centres undefined) yielded an ED50 [3] of 4.7 µmol/kg and an ED50 [2] of 17.2 µmol/kg.

For `COc1ccc2c3c1O[C@H]1[C@@H](O)C(C)(C)CC4[C@@H](C2)N(C)CC[C@@]341` (some centres undefined), the ED50 [2] was 12.7 µmol/kg.

For `CC1(C)CC2[C@H]3Cc4ccc(O)c5c4[C@@]2(CCN3CC2CC2)[C@@H](O5)C1=O` (some centres undefined), the ED50 [9] was “inactive” and the ED50 [3] was 1.2 µmol/kg.

For `CC[C@@H]1C2[C@H]3Cc4ccc(O)c5c4[C@@]2(CCN3CC2CCC2)[C@@H](O5)C(=O)C1(C)C` (some centres undefined), the ED50 [3] was 2.8 µmol/kg and the ED50 [2] was 18.5 µmol/kg.

For `COc1ccc2c3c1O[C@H]1C(=O)CC[C@H]4[C@@H](C2)N(C)CC[C@]314` [HYDROCODONE], the ED50 [1] was 5.2 µmol/kg and the ED50 [2] was 2.4 µmol/kg.

With `COc1ccc2c3c1O[C@H]1C(=O)C(C)(C)[C@H](C)C4[C@@H](C2)N(C)CC[C@@]341` (some centres undefined) the ED50 [1] was 4.2 µmol/kg and the ED50 [2] was 2.5 µmol/kg.

`C[C@H]1[C@H]2Cc3ccc(O)cc3[C@]1(C)CCN2CC1CC1` [CYCLAZOCINE] was tested, and the ED50 [3] was 0.81 µmol/kg and the ED50 [2] was 0.41 µmol/kg.

In the case of `COc1ccc2c3c1O[C@H]1[C@H](O)C(CO)(CO)[C@H](C)C4[C@@H](C2)N(C)CC[C@@]341` (some centres undefined), the ED50 [2] is reported as over 26 µmol/kg and the ED50 [10] is reported as “inactive”.

For `CC[C@@H]1C2[C@H]3Cc4ccc(OC)c5c4[C@@]2(CCN3C)[C@@H](O5)[C@@H]2OC[C@]12C` (some centres undefined), the ED50 [1] was over 28 µmol/kg and the ED50 [2] was 11.1 µmol/kg.

Work on `COc1ccc2c3c1O[C@H]1[C@@H](O)C=C[C@H]4[C@@H](C2)N(C)CC[C@@]341` [CODEINE] yielded an ED50 [1] of 75 µmol/kg and an ED50 [2] of 10.3 µmol/kg.

`CC(C)=CCN1CC[C@@]2(C)c3cc(O)ccc3C[C@@H]1[C@@H]2C` showed an ED50 [3] of 36.4 µmol/kg and an ED50 [2] of 13 µmol/kg.

In the case of `C[C@@H]1C2[C@H]3Cc4ccc(O)c5c4[C@@]2(CCN3CC2CC2)[C@@H](O5)C(=O)C1(C)C` (some centres undefined), the ED50 [3] is reported as 0.38 µmol/kg and the ED50 [11] is reported as “inactive”.

`COc1ccc2c3c1O[C@H]1[C@H](O)C(C)(C)CC4[C@@H](C2)N(C)CC[C@@]341` (some centres undefined) showed an ED50 [1] of 30.4 µmol/kg and an ED50 [2] of 6.5 µmol/kg.

For `Oc1ccc2c(c1)[C@@]13CCCC[C@@]1(O)[C@@H](C2)N(CC1CCC1)CC3` [BUTORPHANOL], the ED50 [3] was 2 µmol/kg and the ED50 [2] was 0.34 µmol/kg.

For `CC[C@@H]1C2[C@H]3Cc4ccc(O)c5c4[C@@]2(CCN3CC2CC2)[C@@H](O5)C(=O)C1(C)C` (some centres undefined), the ED50 [3] was 2.4 µmol/kg and the ED50 [12] was “inactive”.

In the case of `COc1ccc2c3c1O[C@H]1C(=O)C(C)(C)CC4[C@@H](C2)N(CC2CCC2)CC[C@@]341` (some centres undefined), the ED50 [13] is reported as “inactive” and the ED50 [3] is reported as over 26 µmol/kg.

`CC1(C)CC2[C@H]3Cc4ccc(O)c5c4[C@@]2(CCN3CC2CCC2)[C@@H](O5)C1=O` (some centres undefined) showed an ED50 [3] of over 24 µmol/kg and an ED50 [2] of 2.2 µmol/kg.

`COc1ccc2c3c1O[C@H]1C(=O)C(C)(C)CC4[C@@H](C2)N(C)CC[C@@]341` (some centres undefined) gave an ED50 [1] of 9.8 µmol/kg and an ED50 [2] of 3.9 µmol/kg.

`CN1CC[C@]23c4c5ccc(O)c4O[C@H]2C(=O)C(C)(C)CC3[C@H]1C5` (some centres undefined) was tested, and the ED50 [1] was 0.99 µmol/kg and the ED50 [2] was 0.19 µmol/kg.
